From the RNAGym collection of RNA variant scans (doi:10.1126/science.aae0568)
This sample holds only a part of the variants without activity.

B1: tRNA (parent)
chain: GUUCCGUUGGCGUAAUGGUAACGCGUCUCCCUCCUAAGGAGAAGACUGCGGGUUCGAGUCCCGUACGGAACG

Variants of: B1
Test: yeast fitness relative to wild type (ratio to wild type); higher = fitter; tRNA-Arg(CCU), competitive growth, 37 C, YPD
Method in brief: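 Start and end populations of a pooled competition were compared by 100-nucleotide paired-end sequencing of gene amplicons. The Saccharomyces cerevisiae strains carried tRNA-Arg(CCU) gene variants at the native genomic locus, synthesised with a 3% per-site mutation rate at 69 sites, and competed in YPD at 37°C for 24 hours in six parallel replicates. Darwinian fitness relative to wild type was based on the change in genotype frequencies. Genotypes required ≥ 100 starting reads, and estimates < 0.5 were set to 0.5.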

Row | Variant | yeast fitness
1 | C29G G58C A69U | 0.607
2 | C29U A57G | 0.908
3 | C29G C55A A65G | ≤ 0.5
4 | C29U A70U | 0.827
5 | C29U A37G A65U | ≤ 0.5
6 | C29G G63C A70U | ≤ 0.5
7 | C29U A43U C46A G50A C61G G68A | ≤ 0.5
8 | C29G U47G C49G U54G | ≤ 0.5
9 | C29U A45G | 0.98
10 | C29U A45U | 0.928
11 | C29G C55A U64A A65C | ≤ 0.5
12 | C29G G44U A65G | ≤ 0.5
13 | C29G C55U G67C | ≤ 0.5
14 | C29U C30A G38A | ≤ 0.5
15 | C29G G48C C49U C61A | ≤ 0.5
16 | C29G C49U G68A | ≤ 0.5
17 | C29U A37C C55A G58A | ≤ 0.5
18 | C29U A57U C62A | ≤ 0.5
19 | C29G U35G C62U A69U | ≤ 0.5
20 | C29G U32C A36G C60A | ≤ 0.5
21 | C29G G56A C61U | ≤ 0.5
22 | C29G G56A C61A | 0.547
23 | C29U C31A A69U | 0.627
24 | C29G C66A | 0.506

Row | Variant | yeast fitness
25 | C29G C66U | 0.648
26 | C29U A36U | 0.567
27 | C29U A36G | 0.842
28 | C29U A36C | 0.531
29 | C29U C30U C61A | ≤ 0.5
30 | C29G C62U | 0.721
31 | C29G C62A | 0.506
32 | C29G C49U U53C A57C C60G U64C G68U | ≤ 0.5
33 | C29U A36G A40U G56C A69C | ≤ 0.5
34 | C29G G38A A43U | 0.689
35 | C29G G51C | 0.55
36 | C29G C49A C60A | 0.572
37 | C29U A36C G48A G50C | ≤ 0.5
38 | C29G G48A | 0.586
39 | C29G G48C | 0.563
40 | C29G U35A G68C | ≤ 0.5
41 | C29G U35G C60G C62G | ≤ 0.5
42 | C29G G44C C49G C61G | ≤ 0.5
43 | C29G U47C C49G C60G | 0.648
44 | C29U A45C G67A | 0.536
45 | C29G G50C C55U | ≤ 0.5
46 | C29U C30U | 0.763
47 | C29U C30G | 0.716
48 | C29U C30A | 0.744

Row | Variant | yeast fitness
49 | C29U A42U U64C C66U A69U | ≤ 0.5
50 | C29U C31G A37C G50A | ≤ 0.5
51 | C29G G44C A45U U47A | ≤ 0.5
52 | C29U A37C A40G A42U | ≤ 0.5
53 | C29G C49A C55A C61U | ≤ 0.5
54 | C29G G44A U64G | ≤ 0.5
55 | C29G C60G | 0.851
56 | C29G G50C | 0.607
57 | C29G C55U U59G | ≤ 0.5
58 | C29G G67C | 0.667
59 | C29U A36U C66U G67A | 0.527
60 | C29U A40U A65U | 0.584
61 | C29G U32C C34U G56A | 0.667
62 | C29U A36U C66G | ≤ 0.5
63 | C29U A37U C46U | 0.602
64 | C29G U32C | 0.563
65 | C29G U32A | 0.501
66 | C29G C55U | ≤ 0.5
67 | C29G U59C | 0.606
68 | C29G U35A A36C A65G C66G | ≤ 0.5
69 | C29U A37U G67A | 0.643
70 | C29G G56A G68C | ≤ 0.5
71 | C29U A36C A43C C60A | ≤ 0.5
72 | C29G U35G C60G | ≤ 0.5

Row | Variant | yeast fitness
73 | C29G G56C C61A | 0.512
74 | C29U A45U U54A | ≤ 0.5
75 | C29G G52C | ≤ 0.5
76 | C29G U35C | 0.522
77 | C29G U35G | ≤ 0.5
78 | C29G U35A | 0.582
79 | C29U A40U A57G U64C | ≤ 0.5
80 | C29U C30G A70C | 0.536
81 | C29G U32G G38A U53C C66U | ≤ 0.5
82 | C29U A37C A65C | ≤ 0.5
83 | C29G U35G C61U | 0.552
84 | C29G U47G G63A A70U | ≤ 0.5
85 | C29U C30U C31G C34G A37C A45G | ≤ 0.5
86 | C29G U47G | 0.707
87 | C29G U47A | 0.561
88 | C29G C49G G50C A69U A70C | ≤ 0.5
89 | C29U C30A A45C | 0.563
90 | C29G C55A U64C | ≤ 0.5
91 | C29G G41C A57U | ≤ 0.5
92 | C29U C30U U32C C55G G58A U64A | ≤ 0.5
93 | C29G U35C A45U C60G G63C | 0.669
94 | C29G U35C A57G | ≤ 0.5
95 | C29G U53A | 0.523
96 | C29U A37G C49U | 0.613

Row | Variant | yeast fitness
97 | C29G C60G C61U | 0.52
98 | C29U A43U C46A | 0.76
99 | C29G G50A A65U | ≤ 0.5
100 | C29U A36C C46U U53A | ≤ 0.5
101 | C29U A37G G39C C49U | ≤ 0.5
102 | C29G U32C C46U | ≤ 0.5
103 | C29G U35G G41C C62U U64A | 0.602
104 | C29G C55U A65G C66A | ≤ 0.5
105 | C29G U32G G38A G48C G67U A69C | ≤ 0.5
106 | C29G C61A C62U | ≤ 0.5
107 | C29G U54G | 0.563
108 | C29G U54A | ≤ 0.5
109 | C29G C55G A57G A70C | ≤ 0.5
110 | C29U A42C | 0.676
111 | C29U A42G | 0.975
112 | C29U A42U | 0.769
113 | C29G C49G U53G A57G | ≤ 0.5
114 | C29G G58A | 0.68
115 | C29U A42U C61U C66A | ≤ 0.5
116 | C29G G44A A57U | 0.553
117 | C29U A40G U47A C61U C62A A70G | ≤ 0.5
118 | C29U A40C G56C C61G C62G G68C | ≤ 0.5
119 | C29U A40C C66U | 0.642
120 | C29U A40G U47A | 0.582

Row | Variant | yeast fitness
121 | C29G U47A U59A A69G | ≤ 0.5
122 | C29U A42U C66A | 0.567
123 | C29U A37U | 0.734
124 | C29U A37G | 0.729
125 | C29G C61G C66G | 0.558
126 | C29G U32G G38A U53C A57U C62U | ≤ 0.5
127 | C29G U53C C61G G67A A69C | ≤ 0.5
128 | C29U C31A U53G | ≤ 0.5
129 | C29G G39A G41A | ≤ 0.5
130 | C29G G58C A65C | ≤ 0.5
131 | C29U C31A C55U A57C | 0.62
132 | C29U A40C | 0.815
133 | C29U A40U | 0.836
134 | C29G G44C | 0.755
135 | C29G C61G | 0.54
136 | C29G C61U | 0.685
137 | C29G G41C C66G G68A | 0.587
138 | C29U A36C A45U U54C | ≤ 0.5
139 | C29G G48A C49U | ≤ 0.5
140 | C29U A42C G67C | 0.505
141 | C29U A37C C49U C55G G68C | ≤ 0.5
142 | C29G G39C A70U | 0.633
143 | C29U A42C A45C G50A | ≤ 0.5
144 | C29U A40U G56C A69C | 0.519

Row | Variant | yeast fitness
145 | C29G G48A A69U | 0.542
146 | C29U A65C | 0.751
147 | C29U A65G | 0.934
148 | C29G C49U | 0.718
149 | C29G C49G | 0.563
150 | C29G U32A C33U | ≤ 0.5
151 | C29U A42G U64C | 0.592
152 | C29G C55G A57G | 0.593
153 | C29U A37G G48A G68C A69U | 0.662
154 | C29U A36C A57U | ≤ 0.5
155 | C29G C62A C66U | ≤ 0.5
156 | C29U C31G C33A | 0.648
157 | C29G G56A A69U | ≤ 0.5
158 | C29G U32G G38A U53C | 0.566
159 | C29G G68A | 0.595
160 | C29G G50C U53C | ≤ 0.5
161 | C29U A45U C61U | 0.644
162 | C29G C46U A70U | 0.618
163 | C29G G56A | 0.632
164 | C29U C30U U59A | ≤ 0.5
165 | C29G G48A A70U | ≤ 0.5
166 | C29G G48A C55G A57G | ≤ 0.5
167 | C29G U32C A36U C61G | ≤ 0.5
